Source: ChEMBL document CHEMBL1123571, “[(6,7-Dichlorobenzo[b]thien-5-yl)oxy]acetic acids and 1,1-dioxides. 1. A structurally novel class of diuretics with hypotensive activity” (1987)
Several values for one entry are separate records, joined by “and”; a condition that tells them apart may be missing. Equal entries are not always repeated.

What was measured:
[1] = system: Rattus norvegicus; test: Hypotensive activity was determined in Spontaneously hypertensive rats (SHR) and initial blood pressure was determined at 50 mg/kg oral dose; format: functional
[2] = system: Mus musculus; test: Diuretic activity in saline loaded mice, activity is expressed as the sodium present in urine as mean milli equivalent/kg per 5 hr at 64 mg/kg oral dose; format: functional
Method in brief: (§1)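 Male CD-1 mice (18–24 g), 10 per treatment group, housed five per metabolic cage. Compound was given orally in 1% saline at 10 mL/kg, with a vehicle control group. Pooled urine was analysed for sodium by flame photometry. Values are mean mequiv/kg over 0–5 h.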

[3] = system: Rattus norvegicus; test: Hypotensive activity was determined in Spontaneously hypertensive rats (SHR) and peak decrease in systolic blood pressure on third day,2h post administration of 50 mg/kg oral dose was determined; format: functional, Artery
Method in brief: (§2)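 Okamoto-Aoki spontaneously hypertensive rats were dosed orally every day with compound suspended in distilled water with Tween 80. Systolic BP was taken by tail-cuff plethysmography on day 1 (predose, 2 h), day 3 (predose, 2 h) and day 5 (predose, 2 and 4 h). The value is the peak fall at day 3, 2 h postdose, ± SEM. Four rats were used in the screen and 4–8 per dose in dose-response.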

[4] = system: Mus musculus; test: Compound was tested for diuretic activity in saline loaded mice, activity is expressed as the sodium present in urine as mean milli equivalent/kg per 5 hr at 128 mg/kg oral dose; format: functional; method in brief: as §1
[5] = system: Mus musculus; test: Compound was tested for diuretic activity in saline loaded mice, activity is expressed as the sodium present in urine as mean milli equivalent/kg per 5 hr at 32 mg/kg oral dose; format: functional; method in brief: as §1
[6] = system: Rattus norvegicus; test: Hypotensive activity was determined in Spontaneously hypertensive rats (SHR) and initial blood pressure was determined at 30 mg/kg oral dose; format: functional
[7] = system: Rattus norvegicus; test: Hypotensive activity was determined in Spontaneously hypertensive rats (SHR) and peak decrease in systolic blood pressure on third day,2h post administration of 30 mg/kg oral dose was determined; format: functional, Artery; method in brief: as §2
[8] = system: Rattus norvegicus; test: Hypotensive activity was determined in Spontaneously hypertensive rats (SHR) and initial blood pressure was determined at 10 mg/kg oral dose; format: functional
[9] = system: Rattus norvegicus; test: Hypotensive activity was determined in Spontaneously hypertensive rats (SHR) and peak decrease in systolic blood pressure on third day,2h post administration of 10 mg/kg oral dose was determined; format: functional, Artery; method in brief: as §2
[10] = system: Mus musculus; test: Compound was tested for diuretic activity in saline loaded mice, activity is expressed as the sodium present in urine as mean milli equivalent/kg per 5 hr at 16 mg/kg oral dose; format: functional; method in brief: as §1
[11] = system: Rattus norvegicus; test: Hypotensive activity was determined in Spontaneously hypertensive rats (SHR) and peak decrease in systolic blood pressure on third day,2h post administration of 3 mg/kg oral dose was determined; format: functional, Artery; method in brief: as §2
[12] = system: Rattus norvegicus; test: Hypotensive activity was determined in Spontaneously hypertensive rats (SHR) and initial blood pressure was determined at 3 mg/kg oral dose; format: functional
[13] = species: Rattus norvegicus; test: Initial blood pressure before treatment; format: functional
Method in brief: (§3)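 Grollman renal hypertension (one kidney, one wrap) in male Sprague-Dawley rats. Under pentobarbital (50 mg/kg ip) the right kidney was removed and silk sutures were tied around both poles of the left kidney. After 3 weeks, rats with systolic BP >150 mmHg were selected. Oral dosing followed. Systolic BP was measured by tail-cuff plethysmography as day/hour readings, and the change was taken against the initial pressure.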

[14] = system: Rattus norvegicus; test: Hypotensive activity after 10 mg/kg oral dose in rats (Change in blood pressure after treatment (day/hours)); format: functional; method in brief: as §3
[15] = system: Rattus norvegicus; test: Hypotensive activity was determined in Spontaneously hypertensive rats (SHR) and initial blood pressure was determined at 25 mg/kg oral dose; format: functional
[16] = system: Rattus norvegicus; test: Hypotensive activity was determined in Spontaneously hypertensive rats (SHR) and peak decrease in systolic blood pressure on third day,2h post administration of 25 mg/kg oral dose was determined; format: functional, Artery; method in brief: as §2
[17] = system: Rattus norvegicus; test: Hypotensive activity was determined in Spontaneously hypertensive rats (SHR) and peak decrease in systolic blood pressure on third day,2h post administration of 1 mg/kg oral dose was determined; format: functional, Artery; method in brief: as §2
[18] = system: Rattus norvegicus; test: Hypotensive activity was determined in Spontaneously hypertensive rats (SHR) and initial blood pressure was determined at 1 mg/kg oral dose; format: functional
[19] = species: Rattus norvegicus; test: Change in blood pressure (Initial blood pressure- Post drug blood pressure); format: functional; method in brief: as §3
[20] = system: Rattus norvegicus; test: Hypotensive activity after 50 mg/kg oral dose in rats (Change in blood pressure after treatment (day/hours)); format: functional; method in brief: as §3

| SMILES | Initial blood pressure [1] [mmHg] | mequiv of Na+/kg [2] | Change in BP [3] [mmHg] | further results |
| --- | --- | --- | --- | --- |
| CCC(=O)c1cc2cc(OCC(=O)O)c(Cl)c(Cl)c2s1 | 173 | 1.18 0-5h | -1 |  |
| CC(=O)c1cc2cc(OCC(=O)O)c(Cl)c(Cl)c2s1 | 199 | 1.16 0-5h | -28 |  |
| CC(C)C1=Cc2cc(OCC(=O)O)c(Cl)c(Cl)c2S1(=O)=O | 192 | 2.58 0-5h | -33 | mequiv of Na+/kg [4]: 5.32 0-5h; mequiv of Na+/kg [5]: 0.88 0-5h |
| CC(C)CC1=Cc2cc(OCC(=O)O)c(Cl)c(Cl)c2S1(=O)=O | 176 | 3.24 0-5h | -14 |  |
| O=C(O)COc1cc2ccsc2c(Cl)c1Cl | 201 | 1 0-5h | 2 |  |
| O=C(O)COc1cc2c(c(Cl)c1Cl)S(=O)(=O)C1=C2CCCC1 | 179 | 0 0-5h | -8 |  |
| CCCCc1cc2cc(OCC(=O)O)c(Cl)c(Cl)c2s1 | 173 | 0.88 0-5h | -47 | Initial blood pressure [6]: 173 mmHg; Change in BP [7]: -16 mmHg; Initial blood pressure [8]: 171 mmHg; Change in BP [9]: -17 mmHg |
| Cc1csc2c(Cl)c(Cl)c(OCC(=O)O)cc12 | 203 | 0.8 0-5h | -12 |  |
| O=C(O)COc1cc2c(c(Cl)c1Cl)S(=O)(=O)C=C2 | 201 | 0.33 0-5h | -3 |  |
| CC(C)c1cc2cc(OCC(=O)O)c(Cl)c(Cl)c2s1 | 179 | 2.52 0-5h | -41 | mequiv of Na+/kg [10]: 1.24 0-5h; Initial blood pressure [6]: 195 mmHg; mequiv of Na+/kg [5]: 1.64 0-5h; Change in BP [7]: -32 mmHg; Initial blood pressure [8]: 178 mmHg; Change in BP [9]: -14 mmHg |
| O=C(O)COc1cc2c(c(Cl)c1Cl)S(=O)(=O)C(C1CCCCC1)=C2 | 202 | 1.25 0-5h | -43 | Change in BP [11]: -32 mmHg; Initial blood pressure [6]: 167 mmHg; Change in BP [7]: -30 mmHg; Initial blood pressure [12]: 187 mmHg |
| CCCc1cc2cc(OCC(=O)O)c(Cl)c(Cl)c2s1 | 181 | 1.74 0-5h | -1 |  |
| CCCC1=Cc2cc(OCC(=O)O)c(Cl)c(Cl)c2S1(=O)=O |  | 3.13 0-5h |  | Initial blood pressure [13]: 166 mmHg; mequiv of Na+/kg [4]: 4.99 0-5h; Change in BP [11]: -52 mmHg; mequiv of Na+/kg [10]: 1.06 0-5h; Initial blood pressure [6]: 202 mmHg; mequiv of Na+/kg [5]: 1.79 0-5h; Change in BP [7]: -64 mmHg; Initial blood pressure [12]: 205 mmHg; Post drug blood pressure [14]: 135 mmHg and 156 mmHg and 153 mmHg and 167 mmHg |
| CCc1cc2cc(OCC(=O)O)c(Cl)c(Cl)c2s1 |  | 2.07 0-5h |  | mequiv of Na+/kg [10]: 0.74 0-5h; mequiv of Na+/kg [5]: 1.51 0-5h; Initial blood pressure [15]: 176 mmHg; Change in BP [16]: -13 mmHg; Initial blood pressure [8]: 185 mmHg; Change in BP [9]: -21 mmHg |
| CCCCC1=Cc2cc(OCC(=O)O)c(Cl)c(Cl)c2S1(=O)=O | 185 | 2.42 0-5h | -24 |  |
| CC1=C(C)S(=O)(=O)c2c1cc(OCC(=O)O)c(Cl)c2Cl | 165 | 0.92 0-5h | -17 |  |
| O=C(O)COc1cc2cc(CO)sc2c(Cl)c1Cl | 199 | 1.23 0-5h | -5 |  |

| SMILES | Initial blood pressure [1] [mmHg] | mequiv of Na+/kg [2] | Change in BP [3] [mmHg] | further results |
| --- | --- | --- | --- | --- |
| CC1=Cc2cc(OCC(=O)O)c(Cl)c(Cl)c2S1(=O)=O | 180 | 4.34 0-5h | -25 | mequiv of Na+/kg [4]: 6.36 0-5h; mequiv of Na+/kg [10]: 1.33 0-5h; mequiv of Na+/kg [5]: 2.11 0-5h |
| CCC1=Cc2cc(OCC(=O)O)c(Cl)c(Cl)c2S1(=O)=O | 213 | 3.35 0-5h | -8 | mequiv of Na+/kg [4]: 6.51 0-5h; mequiv of Na+/kg [10]: 0.66 0-5h; mequiv of Na+/kg [5]: 1.84 0-5h |
| O=C(O)COc1cc2c3c(sc2c(Cl)c1Cl)CCCC3 | 177 | 0.45 0-5h | -12 |  |
| O=C(O)COc1cc2cc(C3CCCCC3)sc2c(Cl)c1Cl | 178 | 1.6 0-5h | 2 |  |
| Cc1sc2c(Cl)c(Cl)c(OCC(=O)O)cc2c1C | 192 | 0.13 0-5h | -37 |  |
| O=C(O)COc1cc2c(c(Cl)c1Cl)S(=O)(=O)C(C1CCCC1)=C2 | 180 | 1.79 0-5h | -17 |  |
| O=C(O)COc1cc2cc(C3CCCC3)sc2c(Cl)c1Cl | 193 | 1.3 0-5h | -31 |  |
| CC(C)(O)c1cc2cc(OCC(=O)O)c(Cl)c(Cl)c2s1 | 193 | 4.4 0-5h | -25 | mequiv of Na+/kg [4]: 6.24 0-5h; mequiv of Na+/kg [10]: 0.53 0-5h; mequiv of Na+/kg [5]: 2.21 0-5h |
| CCC(O)c1cc2cc(OCC(=O)O)c(Cl)c(Cl)c2s1 (stereo unspecified) | 166 | 3.89 0-5h | -22 |  |
| CC(O)c1cc2cc(OCC(=O)O)c(Cl)c(Cl)c2s1 (stereo unspecified) | 183 | 2.86 0-5h | -7 |  |
| CC(O)C1=Cc2cc(OCC(=O)O)c(Cl)c(Cl)c2S1(=O)=O (stereo unspecified) | 176 | 0.43 0-5h | -9 |  |
| Cc1cc2cc(OCC(=O)O)c(Cl)c(Cl)c2s1 | 215 | 1.16 0-5h | -51 | Change in BP [11]: -37 mmHg; Change in BP [17]: -42 mmHg; Initial blood pressure [8]: 196 mmHg; Initial blood pressure [12]: 173 mmHg; Initial blood pressure [18]: 177 mmHg; Change in BP [9]: -33 mmHg |
| CC(C)Cc1cc2cc(OCC(=O)O)c(Cl)c(Cl)c2s1 | 176 | 1.29 0-5h | 4 |  |
| C=C(CC)C(=O)c1ccc(OCC(=O)O)c(Cl)c1Cl [ETHACRYNIC ACID] |  | 4.14 0-5h |  |  |
| NS(=O)(=O)c1cc2c(cc1Cl)NCNS2(=O)=O [HYDROCHLOROTHIAZIDE] | 188 |  | -26 | Initial blood pressure [13]: 168 mmHg; Delta blood pressure [19]: -18 mmHg [middle of 4 runs]; Post drug blood pressure [20]: 156 mmHg and 133 mmHg and 148 mmHg and 150 mmHg |
| O=C(O)COc1ccc(C(=O)c2cccs2)c(Cl)c1Cl [TICRYNAFEN] | 200 | 3.31 0-5h | -14 |  |
